Bioassay records deposited in PubChem BioAssay by several laboratories.
Most compounds without a hit are left out; they make up all but 9.6% or so of the library.
Ba/F3 V617F tox: loss of viability in JAK2V617F-driven Ba/F3 cells. Ba/F3 EpoR-JAK2V617F viability, ATP luminescence. inhibition, % at 5.6 µM. 220,000 tested, 1.1% active. AID 1446;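 active means inhibition above the campaign mean plus 3 SD over all tested compounds, cut at about 24% in these data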;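 further: cytokine-independent growth of Ba/F3 cells driven by EpoR plus mutant JAK2; 0% = DMSO-treated cells and 100% = JAK inhibitor I control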
APP transl inh: APP translation inhibition; SH-SY5Y APP 5'UTR-luciferase reporter, luminescence; inhibition, % at 2 µM; 190,000 tested, 0.82% active; AID 1285;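 active means inhibition above a set limit, derived from the sample mean plus 3 SD, cut at about 45% in these data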
b-catenin transl: modulators of beta-catenin nuclear translocation; HeLa beta-catenin nuclear translocation, immunofluorescence imaging; nuclear translocation activity, % at 5 µM; 190,000 tested, 0.3% active;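 active means nuclear translocation activity above 50% at 5 µM, with a well cell count of 50 or more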;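 further: per-cell ratio of nuclear to cytoplasmic median beta-catenin stain intensity; plate controls were DMSO negative control for no effect and GSK-3 inhibitor IX positive control for full effect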
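Signal – beta-catenin immunofluorescence imaging with DAPI · Test system – human HeLa cell line · Dosing – 5 µM primary single dose, 0.1% DMSO, 0.02–20 µM confirmation series · Measure – % activation, nuclear-to-cytoplasmic median beta-catenin signal ratio per cell · Incubation – 24 h compound exposure at 37°C, 5% CO2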
L major viab: inhibitors of Leishmania major promastigote growth. inhibition, % at 10 µM. AID 1063. Leishmania major promastigotes, resazurin fluorescence viability. 200,000 tested, 9% active; in the data active means inhibition above about 50%;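 further: promastigotes grown with compound for 44 hours at 28 °C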
BaF3 tox: counter-screen for JAK2V617F inhibitors: parental Ba/F3 viability inhibitors; CellTiter-Glo ATP luminescence; 220,000 tested, 1.1% active; AID 1486; inhibition, % at 5.6 µM;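 active means inhibition above a per-campaign cutoff, the mean inhibition of all tested compounds plus 3 SD, cut at about 27% in these data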;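 further: 0% = DMSO wells and 100% = JAK Inhibitor I control wells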
MT stabilize HCS: microtubule stabilizers in HeLa cells. HeLa tubulin immunostaining HCS, 24 h; share of cells brighter than vehicle mean+2SD. % tubulin-high responders, % at 10 µM. 200,000 tested, 0.83% active;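 active means plate Z-score above 3 for both tubulin-high and condensed-nucleus cell shares, with cell loss under 80%, at 10 µM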;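 further: anti alpha tubulin signal scored within the nucleus-defined area of each cell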
Numbers without * were called inactive; nt = no result given.

SMILES | Ba/F3 V617F tox | APP transl inh | b-catenin transl | L major viab | BaF3 tox | MT stabilize HCS
c1ccc(Cn2nnnc2C(c2cccs2)N2CCc3ccccc3C2)cc1 (configuration not stated) | -4 | -9 | -5 | 51* | -1 | 5
Nc1nc(N2CCCCC2)nc2ccccc12 | -2 | -12 | -5 | 38 | -2 | 5
CN1CCN(C(=O)C2=C[C@@H](c3csc4ccccc34)C[C@@H](OCc3ccc(CO)cc3)O2)CC1 | 0 | -9 | -2 | 90* | 3 | 1
COc1cccc(COc2cc3ccccc3nc2C)c1 | 42* | -18 | -1 | 4 | 43* | 2
Cc1ccccc1C(=O)NC1CCN(CC(=O)Nc2ccc3c(c2)OCCO3)CC1 | -4 | -4 | -2 | 90* | -1 | 4
CC(=O)c1c(C)[nH]c(C(=O)OCC(=O)Nc2cc(S(=O)(=O)N3CCCC3)ccc2Cl)c1C | 1 | 4 | -1 | 72* | 9 | 3
CCn1c(=O)cc(OCC(=O)NCCCN2CC(C)CC(C)C2)c2ccccc21 (configuration not stated) | -1 | -1 | nt | -4 | 3 | 3
O=C(CCCNC(=O)/C(=C/c1ccccc1F)NC(=O)c1ccccc1)OCc1ccccc1 | -3 | -7 | -3 | 21 | 1 | 6
COc1ccc(Nc2c3c(nc4c(-c5ccccc5)c(C)nn24)CCC3)cc1 | -1 | -2 | -1 | 29 | 3 | 2
O=C(CN1C(=O)c2cccc3cccc(c23)C1=O)N1CCCCCC1 | -2 | 0 | nt | 40 | 2 | 3
COc1cccc(CN2CCN(S(=O)(=O)c3ccc(Br)cc3)CC2)c1 | -1 | 1 | 1 | 5 | 1 | 3
COC(=O)CCc1sc(Nc2ccccc2)nc1-c1ccc(OC)cc1 | -2 | -44 | -4 | 1 | 7 | 3
CCOC(=O)COc1cc(-n2c(=S)[nH]c3cc(OC)c(OC)cc3c2=O)c(Cl)cc1Cl | -1 | -4 | -2 | -10 | 2 | 9.2*
Cc1ccccc1CSc1nnc2ccc(-c3ccncc3)nn12 | 3 | 1 | -1 | 10 | 2 | 3
COc1ccc(-n2c(C)nc3cc(C(=O)NCc4ccc5c(c4)OCO5)ccc32)cc1 | -5 | -22 | -4 | 83* | 0 | 6
O/N=C/c1cc(Br)ccc1OCc1ccc(F)cc1 | -1 | -12 | nt | 100* | 0 | 3
Cn1c(NNC(=O)C(c2ccccc2)c2ccccc2)cc(=O)n(C)c1=O | 5 | 1 | -1 | -5 | 10 | nt
COC(=O)[C@@]1(Cc2ccc(F)cc2)[C@H]2c3cc(C(=O)N4CCCC4)n(CCc4ccc(O)c(O)c4)c3C[C@H]2CN1C(=O)c1ccccc1 | -8 | 1 | nt | 100* | 4 | 6
Cc1ccn2cc(-c3ccc(NC(=O)c4ccco4)cc3)nc2c1 | 4 | -139 | 1 | 68* | 6 | 6
Cc1cc(C)c(N(C(=O)CN2C(=O)c3ccccc3S2(=O)=O)C(C(=O)NCC2CCCO2)c2ccc(F)cc2)c(C)c1 (configuration not stated) | 0 | 1 | -1 | 69* | 3 | 2
O=C(NCc1ccccc1)c1ccc(S(=O)(=O)N2CCCC2)cc1 | -3 | 51* | 0 | 2 | 0 | 2
O=C(O)c1cc(S(=O)(=O)Nc2ccc(N3CCCCC3)cc2)ccc1Cl | 1 | -18 | 0 | -9 | 6 | 3
C/C(=N\NC(=O)CSc1nc(C)[nH]c1[N+](=O)[O-])c1ccc(F)cc1 | -6 | nt | -5 | nt | 2 | nt
O=C(COC(=O)CCSc1ccccc1)NCc1ccccc1Cl | 3 | 10 | -2 | -9 | 9 | 5
COc1ccc(CCC(=O)N2CCCSC2=Nc2ccc(C(C)=O)cc2)cc1 | 2 | 11 | 1 | 98* | 3 | 5
SMILES | Ba/F3 V617F tox | APP transl inh | b-catenin transl | L major viab | BaF3 tox | MT stabilize HCS
O=S(=O)(c1ccc(F)cc1)N1CCN(CC(O)COCc2cccs2)CC1 (configuration not stated) | -1 | -1 | -9 | -10 | 4 | 4
CC(C)(C)CC(C)(C)NC(=O)Nc1cccc([N+](=O)[O-])c1 | 1 | 14 | -2 | 11 | 3 | 3
Cc1ccc(S(=O)(=O)N(C)C)cc1NC(=S)NC12CC3CC(CC(C3)C1)C2 | 2 | -2 | -1 | 78* | 5 | 6
CN1CCN(CC(=O)N2c3ccccc3C(C)(c3ccccc3)CC2(C)C)CC1 (configuration not stated) | 30* | -11 | 1 | 12 | 3 | 1
Cn1c(=O)n(CC(=O)NC2CCCCC2)c(=O)c2ccccc21 | -2 | -17 | nt | -4 | 1 | 2
Cc1ccc(-c2nc3ccccc3o2)cc1NC(=S)NC(=O)/C=C/c1ccco1 | -2 | -16 | -3 | -2 | 0 | 33
CN(C)CCCNCCCCNC(=O)/C=N/O | -2 | -1 | 3 | -1 | 1 | 1
O=C(/C=C/c1ccco1)Nc1cccnc1 | -1 | -10 | 0 | -2 | 6 | 2
Cc1ccc(S(=O)(=O)NCCC(=O)Nc2cccc(Cl)c2)cc1 | 0 | 10 | -1 | 52* | 6 | 1
CCc1nnc(NS(=O)(=O)c2ccc(NC(=O)c3ccccc3)cc2)s1 | 3 | nt | 0 | nt | 3 | nt
CCCN1CCN(C(=S)NCc2ccc(Cl)cc2)CC1 | -3 | 16 | 2 | 81* | 0 | 3
O=C(CSc1nc2ccccc2c(=O)n1CC1CCCO1)NCc1ccc2c(c1)OCO2 (configuration not stated) | -4 | -20 | -1 | 3 | -3 | 4
COC(=O)C1=CN(CC2CCCO2)C=C(C(=O)OC)C1c1ccsc1 (configuration not stated) | -1 | -23 | -8 | -5 | 4 | 6
CC1=Nc2cc(C(=O)NCCCOC(C)C)ccc2Sc2ccc(C)cc21 | 74* | 95* | 38 | 5 | 71* | 12
CC(=O)C1=C(C)OC(N)=C(C#N)C1c1cccnc1 (configuration not stated) | 0 | 7 | -1 | -5 | 5 | 2
COc1ccccc1NC(=O)C1=C(C)NC(=O)NC1c1ccco1 (configuration not stated) | -2 | nt | 0 | nt | 0 | nt
O=C(c1ccc(S(=O)(=O)N2CCCCCC2)cc1)N(c1ccccn1)C1CCCCC1 | -4 | -3 | -4 | 56* | -1 | 4
c1cc(CNC23CC4CC(CC(C4)C2)C3)ccn1 | -1 | -16 | 1 | 84* | 8 | 2
COc1ccc(N2CCN(C(=O)c3c(C)nn(-c4ccccc4)c3C)CC2)cc1 | -1 | -2 | -2 | 50* | 0 | 3
COc1cc(NS(C)(=O)=O)cc(OC)c1OC | 2 | -10 | -10 | -3 | 8 | 3
Cc1oc2c(c1C(=O)c1ccc(Cl)cc1)C(=O)C(=O)c1ccccc1-2 | -2 | 5 | 3 | 101* | 3 | 12
CSc1sc(-c2nnc(SCC(=O)Nc3ccc(Cl)cc3)n2C)c2c1C=CCC2 | -5 | nt | -2 | nt | -3 | nt
CCOC(=O)c1c(C)[nH]c2ccc(O)cc12 | 4 | 50* | 1 | -3 | 5 | 2
Fc1ccc(Nc2c(-c3ccco3)nc3ccccn23)cc1 | -2 | -18 | nt | 66* | 3 | 2
CNC(=O)COc1ccc(S(=O)(=O)Nc2ccc(OC)cc2)cc1 | 1 | -42 | -3 | -3 | 90* | 3
CCCC(=O)Nc1nc2ccc(C(=O)OCC)cc2s1 | 0 | -61 | -3 | 2 | 2 | 8
